Measurements: ChEMBL document CHEMBL3232876, “Novel R-(+)-limonene-based thiosemicarbazones and their antitumor activity against human tumor cell lines” (Eur J Med Chem, 2014)

Key:
[1] = system: U-251; test: Growth inhibition of human U251 cells after 48 hrs by sulforhodamine B assay; format: functional; conditions: U-251, 48 h
Summary of the method: (§1)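 Tumour lines from NCI and Vero from the Rio de Janeiro Cell Bank, grown in RPMI 1640 with 5% fetal bovine serum, with penicillin:streptomycin added to experimental cultures. Each compound was tested at four 10-fold dilutions; sulforhodamine B staining at time zero and 48 h. Proliferation was calculated against T0 and drug-free controls, and GI50 came from sigmoidal regression of the concentration-response curves. Representative experiment in triplicate.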

[2] = Growth inhibition of human UACC62 cells after 48 hrs by sulforhodamine B assay; format: functional; conditions: UACC-62, 48 h; summary of the method: as §1
[3] = system: MCF7; test: Growth inhibition of human MCF7 cells after 48 hrs by sulforhodamine B assay; format: functional; conditions: MCF7, 48 h; summary of the method: as §1
[4] = Growth inhibition of human NCI-ADR-RES cells after 48 hrs by sulforhodamine B assay; format: functional; summary of the method: as §1
[5] = system: NCI-H460; test: Growth inhibition of human NCI-H460 cells after 48 hrs by sulforhodamine B assay; format: functional; conditions: NCI-H460, 48 h; summary of the method: as §1
[6] = system: 786-0; test: Growth inhibition of human 786-0 cells after 48 hrs by sulforhodamine B assay; format: functional; conditions: 786-0, 48 h; summary of the method: as §1
[7] = system: PC-3; test: Growth inhibition of human PC3 cells after 48 hrs by sulforhodamine B assay; format: functional; conditions: PC-3, 48 h; summary of the method: as §1
[8] = Growth inhibition of human OVCAR3 cells after 48 hrs by sulforhodamine B assay; format: functional; conditions: OVCAR-3, 48 h; summary of the method: as §1
[9] = system: HT-29; test: Growth inhibition of human HT-29 cells after 48 hrs by sulforhodamine B assay; format: functional; conditions: HT-29, 48 h; summary of the method: as §1
[10] = system: K562; test: Growth inhibition of human K562 cells after 48 hrs by sulforhodamine B assay; format: functional; conditions: K562, 48 h; summary of the method: as §1
[11] = (§2) Growth inhibition of African green monkey Vero cells after 48 hrs by sulforhodamine B assay; format: cell-based; conditions: chlorocebus sabaeus, Vero cells; summary of the method: as §1
[12] = system: Vero; test: as §2; format: cell-based; conditions: chlorocebus sabaeus, vero, 48 h; summary of the method: as §1

| SMILES | GI50 [1] [µM] | TGI [1] [µM] | GI50 [3] [µM] | TGI [3] [µM] | GI50 [4] [µM] | TGI [4] [µM] | GI50 [5] [µM] | TGI [5] [µM] | GI50 [6] [µM] | TGI [6] [µM] | GI50 [7] [µM] | TGI [7] [µM] | GI50 [8] [µM] | TGI [8] [µM] | GI50 [9] [µM] | TGI [9] [µM] | GI50 [10] [µM] | TGI [10] [µM] | GI50 at 48 h [11] [µM] | TGI [12] [µM] | also measured |
| --- | --- | --- | --- | --- | --- | --- | --- | --- | --- | --- | --- | --- | --- | --- | --- | --- | --- | --- | --- | --- | --- |
| CC1=CC[C@H](C(C)(C)NC(=S)N/N=C(\C)c2ccc([N+](=O)[O-])cc2)CC1 | 7 | 29.3 | 8 | 77.5 | 9.9 | > 100 | 50.8 | 83.7 | 21.7 | > 100 | 62.6 | > 100 | 7.7 | 29.3 | 29.9 | > 100 | 83.4 | > 100 | 67.1 | > 100 | GI50 [2]: 7.2 µM; TGI [2]: 46.8 µM |
| C=C(C)[C@H]1CC=C(C)CC1 [D-LIMONENE] | > 100 | > 100 | > 100 | > 100 | > 100 | > 100 | > 100 | > 100 | > 100 | > 100 | > 100 | > 100 | > 100 | > 100 | > 100 | > 100 | 23.9 | > 100 | > 100 | > 100 |  |
| CC1=CC[C@H](C(C)(C)NC(=S)N/N=C/c2cccc(Cl)c2)CC1 | 7.9 | 35.8 | 8 | 61 | 67.5 | > 100 | 1.4 | 21.4 | 9.2 | 26.9 | 0.6 | 6.6 | 13.6 | 80.5 | 7.9 | 53 | 5.4 | > 100 | 14.8 | > 100 | GI50 [2]: 9 µM; TGI [2]: 39.8 µM |
| CC(=O)O[C@H]1C(=O)[C@@]2(C)[C@H]([C@H](OC(=O)c3ccccc3)[C@]3(O)C[C@H](OC(=O)[C@H](O)[C@@H](NC(=O)c4ccccc4)c4ccccc4)C(C)=C1C3(C)C)[C@]1(OC(C)=O)CO[C@@H]1C[C@@H]2O [PACLITAXEL] | 0.003 | 0.1 | 0.005 | 0.4 | 0.04 | 0.4 | 0.1 | 0.08 | 0.02 | 0.8 | < 0.1 | < 0.03 | 0.2 | < 0.03 | 0.001 | < 0.03 | 0.1 | 0.1 | 0.03 |  | GI50 [2]: 0.01 µM; TGI [2]: 0.5 µM |
| CC1=CC[C@H](C(C)(C)NC(=S)NN)CC1 | 0.2 | 10.1 | 0.9 | 46.7 | 39.3 | > 100 | 42 | > 100 | > 100 | > 100 | 44.5 | > 100 | 41.9 | > 100 | 60.1 | > 100 | > 100 | > 100 | 49.5 | > 100 |  |
| CC1=CC[C@H](C(C)(C)N=C=S)CC1 | 29.1 | > 100 | 57.6 | > 100 | > 100 | > 100 | > 100 | > 100 | > 100 | > 100 | > 100 | > 100 | > 100 | > 100 | > 100 | > 100 | 4 | > 100 | > 100 | > 100 |  |
